In data set [1] the test system is Pseudomonas aeruginosa. As to the kind of experiment: Antibacterial activity against Pseudomonas aeruginosa ATCC 27853 assessed as inhibition of bacterial growth at up to 100 ug/ml after 7 hrs by spectrophotometer. Format: functional, organism-based. The procedure, abridged: (§1)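 Tested at 10, 25, 50 and 100 µg/mL in Mueller-Hinton broth at 37 °C with rotary shaking at 150 rpm. Incubation was 16 h for E. coli and 7 h for P. aeruginosa. Growth was read turbidimetrically at 600 nm.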

For data set [2], the system named is Salmonella typhimurium. As to the kind of experiment: Mutagenicity in Salmonella typhimurium TA100 assessed as revertant colonies at 300 umol incubated under anaerobic conditions for 16 to 17 hrs followed by 48 hrs under aerobic conditions by Ames test in presence of Sprague-Dawley rat liver S9 fraction. Format: toxicity, organism-based. To be noted: salmonella enterica subsp. enterica serovar typhimurium. A digest of the protocol: (§2)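 Ames plate-incorporation assay. Overnight TA-100 nutrient-broth culture, about 10^7 cells per plate. Compound solutions were adjusted to pH 7 and filter-sterilized, then mixed in a histidine-biotin-limited agar overlay on minimal glucose agar, with or without S-9. S-9 was the 9000g supernatant of 25% liver homogenate in 0.15 M KCl from phenobarbital-treated male Sprague-Dawley rats. Plates were incubated aerobically at 37 °C in the dark for 2 days, or anaerobically (Gas-Pak) for 16-17 h and then aerobically for 48 h. Revertants were counted in triplicate and averaged. Matched vehicle/condition background was subtracted.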
In general terms: The Ames test detects mutagens through reverse mutation in bacteria.

Data set [3] concerns Escherichia coli. In words: Antibacterial activity against Escherichia coli ATCC 25922 assessed as inhibition of bacterial growth at up to 100 ug/ml after 16 hrs by spectrophotometer. Format: functional, organism-based. A digest of the protocol:
as §1

The test system of data set [4] is Salmonella typhimurium. In words: Mutagenicity in Salmonella typhimurium TA100 assessed as revertant colonies at 300 umol incubated under anaerobic conditions for 16 to 17 hrs followed by 48 hrs under aerobic conditions by Ames test. Format: toxicity, organism-based. To be noted: salmonella enterica subsp. enterica serovar typhimurium. A digest of the protocol:
as §2

The subject of data set [5] is Candida albicans. As to the kind of experiment: Antifungal activity against Candida albicans clinical isolate assessed as inhibition of fungal growth up to 100 ug/ml after 16 hrs by spectrophotometer. Type of data set: functional, organism-based. The procedure, abridged: (§3)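 Yeast nitrogen base (pH 7.0), with compound at 10, 25, 50 and 100 µg/mL. Incubated 16 h at 37 °C with 150 rpm rotary shaking. Turbidity was read at 600 nm.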

Data set [6] has as its system Candida albicans. In words: Antifungal activity against Candida albicans ATCC 11651 assessed as inhibition of fungal growth up to 100 ug/ml after 16 hrs by spectrophotometer. Type of data set: functional, organism-based. The procedure, abridged: as §3
For data set [7], the system named is Salmonella typhimurium. In words: Mutagenicity in Salmonella typhimurium TA100 assessed as revertant colonies at 300 umol incubated under aerobic conditions in dark for 2 days by Ames test in presence of Sprague-Dawley rat liver S9 fraction. To be noted: salmonella enterica subsp. enterica serovar typhimurium, s9, 48 h. Format: toxicity, organism-based. The procedure, abridged:
as §2

A short description of data set [8]: Acute toxicity in ip dosed Swiss-Webster mouse measured after 72 hrs. Format: organism-based. To be noted: in vivo.
In data set [9] the test system is Mycolicibacterium smegmatis. As to the kind of experiment: Antibacterial activity against Mycobacterium smegmatis H607 assessed as inhibition of bacterial growth up to 100 ug/ml after 22 hrs by spectrophotometer. Format: functional, organism-based. The procedure, abridged: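 Sauton synthetic medium, with compound at 10, 25, 50 and 100 µg/mL. Incubated 22 h at 37 °C with rotary shaking at 150 rpm. Growth was measured turbidimetrically at 600 nm.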

The test system of data set [10] is Salmonella typhimurium. In words: Mutagenicity in Salmonella typhimurium TA100 assessed as revertant colonies at 300 umol incubated under aerobic conditions in dark for 2 days by Ames test. Format: toxicity, organism-based. Conditions: salmonella enterica subsp. enterica serovar typhimurium, 48 h. A digest of the protocol:
as §2

Calls of active or inactive are those of the source. No cut-off for these calls is given here.

For `O=C(O)[C@@H]1CCCN1[N+](=O)[O-]`, the inhibition result in data set [1], in [3], in data set [5], in [6] and in [9] was “inactive” throughout. Further, the Activity result in data set [2], in data set [4], in [7] and in data set [10] was “Non-toxic” throughout. Further, the LD50 (usually the dose at which mortality reaches 50%) at 72 h in data set [8] amounted to 1170 µmol/kg.
Turning to `O=C(O)C1CCCCN1[N+](=O)[O-]` (racemic), the inhibition entry in data set [1], in [3], in [5], in data set [6] and in data set [9] was “inactive” in each case. Moreover, the Activity result in [2], in [4], in data set [7] and in data set [10] was “Non-toxic” in each case. Besides, in [8], the LD50 at 72 h came out at 2100 µmol/kg.
With `O=C(O)[C@H]1CCCN1[N+](=O)[O-]`, the inhibition result in data set [1], in [3], in data set [5], in data set [6] and in data set [9] was “inactive” in each case. Also, the LD50 at 72 h in data set [8] stood at 1390 µmol/kg.

Values taken from ChEMBL document CHEMBL3244321, “Nitramino acids. Synthesis and biological evaluation of 1-nitroproline, 1-nitropipecolic acid, and N-nitrosarcosine” (J Med Chem, 1977).
